Test results: ChEMBL document CHEMBL4052682, “Exploitation of Conformational Dynamics in Imparting Selective Inhibition for Related Matrix Metalloproteinases” (ACS Med Chem Lett, 2017)
Active and inactive are the calls of the source. The calls are words filed in the database; no cut-off is given here.

Assays:
Neutrophil collagenase [1] = biological target: T1, Neutrophil collagenase (Homo sapiens, UniProt P22894); assay: (§1) Inhibition of human recombinant MMP-8 catalytic domain (99 to 269 residues) expressed in Escherichia coli using fluorogenic Mca-KPLGL-Dpa-AR-NH2 as substrate at 10 uM by fluorescence spectrophotometric analysis relative to control; conditions: 10 µM
Collagenase 3 [2] = biological target: T2, Collagenase 3 (Homo sapiens, UniProt P45452); assay: Inhibition of human recombinant MMP-13 catalytic domain (104 to 274 residues) expressed in Escherichia coli using fluorogenic Mca-KPLGL-Dpa-AR-NH2 as substrate at 10 uM by fluorescence spectrophotometric analysis relative to control
How it was run: (§2)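 Single-concentration screen: compounds were incubated at 10 μM with each MMP and its substrate, and percent inhibition was measured.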

Neutrophil collagenase [3] = biological target: T1, Neutrophil collagenase; assay: Inhibition of human recombinant MMP-8 catalytic domain (99 to 269 residues) expressed in Escherichia coli using fluorogenic Mca-KPLGL-Dpa-AR-NH2 as substrate by fluorescence spectrophotometric analysis
How it was run: (§3)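 Ki was determined only for compounds giving more than 50% inhibition in the 10 μM enzyme–substrate screen.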

[4] = biological target: MMP-8 (neutrophil collagenase) (Homo sapiens, UniProt P22894); assay: as §1; conditions: probe Mca-KPLGL-Dpa-AR-NH2 (fluorogenic)
[5] = biological target: Matrix metalloproteinase-14 (Homo sapiens) (UniProt P50281); assay: Inhibition of human recombinant MMP-14 catalytic domain (89 to 265 residues) expressed in Escherichia coli using fluorogenic MOCAc-Pro-Leu-Gly-Leu-A2pr(Dnp)-Ala-Arg-NH2 as substrate at 10 uM by fluorescence spectrophotometric analysis; how it was run: as §2
Collagenase 3 [6] = biological target: T2, Collagenase 3; assay: Inhibition of human recombinant MMP-13 catalytic domain (104 to 274 residues) expressed in Escherichia coli using fluorogenic Mca-KPLGL-Dpa-AR-NH2 as substrate by fluorescence spectrophotometric analysis; how it was run: as §3
[7] = biological target: 72 kDa type IV collagenase (Homo sapiens) (UniProt P08253); assay: Inhibition of human recombinant full length active MMP-2 expressed in mouse cells using fluorogenic MOCAc-Pro-Leu-Gly-Leu-A2pr(Dnp)-Ala-Arg-NH2 as substrate at 10 uM by fluorescence spectrophotometric analysis; assay type: biochemical; how it was run: as §2
[8] = biological target: Matrix metalloproteinase-9 (Homo sapiens) (UniProt P14780); assay: Inhibition of human recombinant MMP-9 catalytic domain (107 to 449 residues) expressed in Escherichia coli using fluorogenic MOCAc-Pro-Leu-Gly-Leu-A2pr(Dnp)-Ala-Arg-NH2 as substrate at 10 uM by fluorescence spectrophotometric analysis; how it was run: as §2
[9] = biological target: T3, Matrilysin (Homo sapiens) (UniProt P09237); assay: Inhibition of human recombinant active MMP-7 expressed in Escherichia coli using fluorogenic MOCAc-Pro-Leu-Gly-Leu-A2pr(Dnp)-Ala-Arg-NH2 as substrate at 10 uM by fluorescence spectrophotometric analysis; how it was run: as §2
T3 sequence (whole entry): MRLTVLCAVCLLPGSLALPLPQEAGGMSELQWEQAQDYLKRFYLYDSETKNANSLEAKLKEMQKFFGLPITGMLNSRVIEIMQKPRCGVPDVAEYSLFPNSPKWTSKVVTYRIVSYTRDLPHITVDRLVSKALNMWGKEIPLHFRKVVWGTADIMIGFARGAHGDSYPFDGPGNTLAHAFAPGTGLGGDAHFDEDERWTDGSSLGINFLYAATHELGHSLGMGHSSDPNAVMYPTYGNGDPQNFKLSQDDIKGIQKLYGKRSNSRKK

[10] = biological target: Matrix metalloproteinase-14 (Homo sapiens) (UniProt P50281); assay: Inhibition of human recombinant MMP-14 catalytic domain ([…]) using fluorogenic MOCAc-Pro-Leu-Gly-Leu-A2pr(Dnp)-Ala-Arg-NH2 as substrate at 50 uM by fluorescence spectrophotometric analysis relative to control
[11] = biological target: T4, Interstitial collagenase (Homo sapiens) (UniProt P03956); assay: Inhibition of human recombinant MMP-1 catalytic domain (100 to 268 residues) expressed in Escherichia coli using fluorogenic Mca-KPLGL-Dpa-AR-NH2 as substrate at 10 uM by fluorescence spectrophotometric analysis; how it was run: as §2
T4 sequence (whole entry): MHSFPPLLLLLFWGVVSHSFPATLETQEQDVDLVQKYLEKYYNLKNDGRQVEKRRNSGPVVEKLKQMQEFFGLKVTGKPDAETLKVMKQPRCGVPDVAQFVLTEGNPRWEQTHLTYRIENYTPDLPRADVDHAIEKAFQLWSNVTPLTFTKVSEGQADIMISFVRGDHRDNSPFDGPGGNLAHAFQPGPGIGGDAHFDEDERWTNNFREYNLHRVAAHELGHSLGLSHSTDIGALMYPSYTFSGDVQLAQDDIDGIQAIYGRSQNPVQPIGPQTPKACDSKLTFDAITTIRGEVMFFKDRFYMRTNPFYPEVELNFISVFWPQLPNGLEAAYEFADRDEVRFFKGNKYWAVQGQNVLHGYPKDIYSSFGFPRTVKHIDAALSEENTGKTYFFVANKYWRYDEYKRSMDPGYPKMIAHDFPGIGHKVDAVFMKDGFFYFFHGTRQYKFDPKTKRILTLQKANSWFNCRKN

[12] = biological target: Stromelysin-1 (Homo sapiens) (UniProt P08254); assay: Inhibition of human recombinant MMP-3 catalytic domain expressed in Escherichia coli using fluorogenic MOCAc-Arg-Pro-Lys-Pro-Val-Glu-Nva-Trp-Arg-Lys(Dnp)-NH2 as substrate at 10 uM by fluorescence spectrophotometric analysis; how it was run: as §2
[13] = biological target: Matrix metalloproteinase-14 (Homo sapiens) (UniProt P50281); assay: Inhibition of human recombinant MMP-14 catalytic domain ([…]) using fluorogenic MOCAc-Pro-Leu-Gly-Leu-A2pr(Dnp)-Ala-Arg-NH2 as substrate at 10 uM by fluorescence spectrophotometric analysis relative to control; how it was run: as §2
[14] = Elimination half life in CD-1 mouse at 1 mg/kg, iv administered as single dose by UPLC analysis; assay type: ADME, organism-based; conditions: in vivo, read-out: beta t1/2 (converted)
How it was run: (§4)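 Mouse pharmacokinetics after a single 1 mg/kg intravenous dose. Three mice were sampled per time point and plasma concentration–time curves were built. Plasma levels were read at 2 min and at 24 h. AUC0-∞, clearance (also expressed as a percentage of hepatic blood flow), volume of distribution and elimination half-life were derived from the curves.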

[15] = AUC (0 to infinity) in CD-1 mouse at 10 mg/kg, po by UPLC analysis; assay type: ADME, organism-based; parameters: dose 10 mg/kg, time infinity, route oral; conditions: in vivo
[16] = Oral bioavailability in CD-1 mouse at 10 mg/kg by UPLC analysis; assay type: ADME, organism-based; conditions: in vivo
How it was run: (§5)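 Mouse pharmacokinetics after a single 10 mg/kg oral dose. Three mice were sampled per time point, out to 48 h, and plasma concentration–time curves were built. Cmax and its time, elimination half-life and AUC0-∞ were derived. Absolute oral bioavailability came from the oral AUC relative to the intravenous (1 mg/kg) AUC, after dose adjustment.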

[17] = Plasma concentration in CD-1 mouse at 1 mg/kg, iv administered as single dose after 24 hrs by UPLC analysis; assay type: ADME, organism-based; how it was run: as §4
Mus musculus [18] = assay: Clearance in CD-1 mouse at 1 mg/kg, iv administered as single dose by UPLC analysis relative to hepatic blood flow; assay type: ADME, organism-based; conditions: in vivo; how it was run: as §4
[19] = Clearance in CD-1 mouse at 1 mg/kg, iv administered as single dose by UPLC analysis; assay type: ADME, organism-based; conditions: in vivo; how it was run: as §4
[20] = AUC (0 to infinity) in CD-1 mouse at 1 mg/kg, iv administered as single dose by UPLC analysis; assay type: ADME, organism-based; parameters: dose 1 mg/kg, time infinity, route intravenous; conditions: in vivo; how it was run: as §4
[21] = Plasma concentration in CD-1 mouse at 10 mg/kg, po after 48 hrs by UPLC analysis; conditions: in vivo
Mus musculus [22] = assay: Time at which plasma concentration stays above human recombinant MMP-13 Ki level in CD-1 mouse at 1 mg/kg, iv administered as single dose by UPLC analysis
[23] = Cmax in CD-1 mouse at 10 mg/kg, po after 6 hrs by UPLC analysis; assay type: ADME, organism-based; parameters: dose 10 mg/kg, route oral; conditions: in vivo; how it was run: as §5
[24] = Volume of distribution in CD-1 mouse at 1 mg/kg, iv administered as single dose by UPLC analysis; assay type: ADME, organism-based; conditions: in vivo; how it was run: as §4
[25] = Plasma concentration in CD-1 mouse at 1 mg/kg, iv administered as single dose after 2 mins by UPLC analysis; assay type: ADME, organism-based; how it was run: as §4
[26] = Elimination half life in CD-1 mouse at 10 mg/kg, po by UPLC analysis; assay type: ADME, organism-based; conditions: in vivo, read-out: beta t1/2 (converted); how it was run: as §5

T1 sequence (P22894 whole entry, the tested form may be a part): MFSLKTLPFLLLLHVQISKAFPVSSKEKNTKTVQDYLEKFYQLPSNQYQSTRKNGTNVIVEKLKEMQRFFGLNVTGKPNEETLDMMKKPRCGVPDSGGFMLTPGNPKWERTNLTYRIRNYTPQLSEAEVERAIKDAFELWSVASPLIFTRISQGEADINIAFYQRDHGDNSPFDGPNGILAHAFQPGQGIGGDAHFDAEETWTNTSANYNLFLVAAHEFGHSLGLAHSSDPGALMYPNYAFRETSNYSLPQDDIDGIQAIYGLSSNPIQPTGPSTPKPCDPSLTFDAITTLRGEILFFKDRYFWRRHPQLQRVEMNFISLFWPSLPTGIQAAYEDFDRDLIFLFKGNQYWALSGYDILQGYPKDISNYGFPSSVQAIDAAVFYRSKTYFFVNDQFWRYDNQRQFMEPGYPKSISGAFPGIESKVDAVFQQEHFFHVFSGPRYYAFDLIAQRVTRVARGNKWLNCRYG
MMP-8 (neutrophil collagenase), sequence (P22894 whole entry, the tested form may be a part): as above
72 kDa type IV collagenase (Homo sapiens), sequence (P08253 110-660 limits assumed): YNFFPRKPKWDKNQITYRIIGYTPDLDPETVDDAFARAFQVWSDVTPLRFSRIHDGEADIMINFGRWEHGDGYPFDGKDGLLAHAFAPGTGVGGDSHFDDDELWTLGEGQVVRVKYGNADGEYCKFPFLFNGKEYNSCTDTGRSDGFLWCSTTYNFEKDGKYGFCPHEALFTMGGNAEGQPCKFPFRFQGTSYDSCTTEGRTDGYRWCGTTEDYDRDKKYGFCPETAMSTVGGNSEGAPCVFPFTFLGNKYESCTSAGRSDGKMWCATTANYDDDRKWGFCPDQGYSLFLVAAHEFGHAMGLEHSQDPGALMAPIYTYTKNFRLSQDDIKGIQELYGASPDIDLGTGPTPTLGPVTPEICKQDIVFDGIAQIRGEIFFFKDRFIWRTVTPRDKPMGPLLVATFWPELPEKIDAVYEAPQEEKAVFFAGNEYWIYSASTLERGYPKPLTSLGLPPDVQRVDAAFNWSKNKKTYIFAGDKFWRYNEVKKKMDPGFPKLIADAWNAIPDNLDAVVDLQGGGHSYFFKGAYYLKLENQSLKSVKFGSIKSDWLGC
Matrix metalloproteinase-9 (Homo sapiens), sequence (P14780 whole entry, the tested form may be a part): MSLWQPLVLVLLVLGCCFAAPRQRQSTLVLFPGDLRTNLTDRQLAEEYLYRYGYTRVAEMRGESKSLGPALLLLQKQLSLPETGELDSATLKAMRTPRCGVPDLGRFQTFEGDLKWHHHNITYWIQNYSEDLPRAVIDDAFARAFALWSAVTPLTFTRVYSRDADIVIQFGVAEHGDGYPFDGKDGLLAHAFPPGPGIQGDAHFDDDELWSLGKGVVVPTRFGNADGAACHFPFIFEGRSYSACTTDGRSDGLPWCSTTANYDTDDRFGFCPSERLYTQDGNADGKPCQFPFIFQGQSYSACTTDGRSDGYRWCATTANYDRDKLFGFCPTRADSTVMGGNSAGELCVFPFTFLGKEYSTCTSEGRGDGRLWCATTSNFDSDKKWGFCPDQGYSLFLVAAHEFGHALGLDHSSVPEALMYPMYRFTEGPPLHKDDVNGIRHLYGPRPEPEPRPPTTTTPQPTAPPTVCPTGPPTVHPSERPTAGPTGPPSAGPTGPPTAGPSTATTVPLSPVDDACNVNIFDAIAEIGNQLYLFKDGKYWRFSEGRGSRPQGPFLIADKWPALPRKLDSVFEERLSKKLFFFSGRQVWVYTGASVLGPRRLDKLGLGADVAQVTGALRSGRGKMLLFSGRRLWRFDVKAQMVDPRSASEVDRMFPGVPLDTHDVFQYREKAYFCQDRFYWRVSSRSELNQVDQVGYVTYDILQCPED
Stromelysin-1 (Homo sapiens), sequence (P08254 100-477 limits assumed): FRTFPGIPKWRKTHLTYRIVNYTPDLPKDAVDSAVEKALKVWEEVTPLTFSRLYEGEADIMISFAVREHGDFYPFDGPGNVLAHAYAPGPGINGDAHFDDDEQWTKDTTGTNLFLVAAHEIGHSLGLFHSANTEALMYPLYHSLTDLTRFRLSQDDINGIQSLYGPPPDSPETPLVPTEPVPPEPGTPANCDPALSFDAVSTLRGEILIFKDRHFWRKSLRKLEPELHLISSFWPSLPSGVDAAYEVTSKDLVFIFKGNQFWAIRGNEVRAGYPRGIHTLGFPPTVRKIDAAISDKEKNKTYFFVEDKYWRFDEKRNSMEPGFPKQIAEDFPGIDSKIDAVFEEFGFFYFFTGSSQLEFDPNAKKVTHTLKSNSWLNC

Structure (SMILES) | inhibition (INH) (Neutrophil collagenase [1]) | inhibition (Collagenase 3 [2]) | Ki (Neutrophil collagenase [3]) [µM] | inhibition at 10 µM [4] [%] | inhibition [5] | Ki (Collagenase 3 [6]) [µM] | inhibition [7] | inhibition [8] | inhibition [9] | inhibition [11] | inhibition [12] | inhibition [13] [%] | also measured
O=C1COc2ccc(CNC(=O)c3nc4sc(C5CCCCC5)cc4c(=O)[nH]3)cc2N1 |  | > 50% | 0.0033 | > 50 | inactive | 0.0245 | inactive | inactive | inactive | inactive | inactive |  | inhibition [10]: 57%
O=C1COc2ccc(CNC(=O)c3cc(-c4cccc5ccccc45)n[nH]3)cc2N1 | Not Active | Active |  |  |  |  |  |  |  |  |  |  | 
O=C1COc2ccc(CNC(=O)c3nc4scc(CCc5ccccc5)c4c(=O)[nH]3)cc2N1 |  | > 50% | 6.5 | > 50 | inactive | 0.19 | inactive | inactive | inactive | inactive | inactive | 4 | 
O=C1COc2ccc(CNC(=O)c3nc4scc(C5CCCCC5)c4c(=O)[nH]3)cc2N1 |  | > 50% | 0.019 | > 50 | inactive | 0.00047 | inactive | inactive | inactive | inactive | inactive | 14 | 

Continued, in another order:

inhibition (INH) (Neutrophil collagenase [1]) | inhibition (Collagenase 3 [2]) | Ki (Neutrophil collagenase [3]) [µM] | inhibition at 10 µM [4] [%] | inhibition [5] | Ki (Collagenase 3 [6]) [µM] | inhibition [7] | inhibition [8] | inhibition [9] | inhibition [11] | inhibition [12] | inhibition [13] [%] | Structure (SMILES) | also measured
Not Active | Active |  |  |  |  |  |  |  |  |  |  | O=C1COc2ccc(CNC(=O)c3cc(-c4ccsc4)n[nH]3)cc2N1 | 
Not Active | Active |  |  |  |  |  |  |  |  |  |  | O=C1COc2ccc(CNC(=O)c3cc(-c4ccccc4)n[nH]3)cc2N1 | 
 | > 50% | 8.5 | > 50 | inactive | 0.036 | inactive | inactive | inactive | inactive | inactive | 1 | O=C1COc2ccc(CNC(=O)c3nc4scc(-c5ccc(C(F)(F)F)cc5)c4c(=O)[nH]3)cc2N1 | half-life [14]: 5.3 h; AUC(0-inf) [15]: 6.92 µM·h; bioavailability [16]: 4.7%; concentration at 24 h [17]: 62 nM; CL (Mus musculus [18]): 3%; clearance [19]: 2.2 mL/min/kg; AUC(0-inf) [20]: 14.8 µM·h; Plasma concentration at 48 h [21]: 42 nM; Time (Mus musculus [22]): 24 h; Cmax [23]: 400 nM; Vd [24]: 1 L/kg; concentration at 2 min [25]: 4400 nM; half-life [26]: 17.5 h
 | > 50% | 0.00071 | > 50 | inactive | 0.00059 | inactive | inactive | inactive | inactive | inactive | 14 | O=C1COc2ccc(CNC(=O)c3nc4sc5c(c4c(=O)[nH]3)CCCCCC5)cc2N1 | 
